≈ marks a conversion by molar mass, not a printed value. Calls of active or inactive are those of the source. The calls are words filed in the database; no cut-off is given here.
Legend:
[1] = Aqueous solubility at pH 7.4; assay type: physicochemical; conditions: buffer
How it was run: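 Aqueous solubility measured at pH 7.4.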

[2] = molecular target: T1, C-X-C chemokine receptor type 5 (Homo sapiens) (UniProt P32302); experiment: Antagonist activity at human CXCR5 expressed in mouse L1.2 cells assessed as inhibition of CXCL13-induced chemotaxis up to 10 uM after 4 hrs; assay type: functional, cell-based
T1 sequence (whole entry): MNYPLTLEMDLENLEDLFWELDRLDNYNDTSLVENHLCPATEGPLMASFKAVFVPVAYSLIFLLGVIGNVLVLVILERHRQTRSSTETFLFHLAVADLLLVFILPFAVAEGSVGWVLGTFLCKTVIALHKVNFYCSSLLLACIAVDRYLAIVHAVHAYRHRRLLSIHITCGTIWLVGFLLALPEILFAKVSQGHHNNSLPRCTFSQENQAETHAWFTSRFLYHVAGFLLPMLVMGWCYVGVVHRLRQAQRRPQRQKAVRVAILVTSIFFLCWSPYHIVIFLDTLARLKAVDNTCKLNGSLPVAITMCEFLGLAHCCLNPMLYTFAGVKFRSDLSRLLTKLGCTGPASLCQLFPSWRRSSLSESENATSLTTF
How it was run: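 Counter-screen chemotaxis: CXCR5-overexpressing L1.2 cells stimulated with CXCL13, test compounds up to 10 µM.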

[3] = Intrinsic clearance in rat liver microsomes assessed per mg of protein; assay type: ADME, Microsome
How it was run: (§1)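 Intrinsic clearance from stability in human and rat liver microsomes, expressed as µL/min/mg protein.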

[4] = Intrinsic clearance in human liver microsomes assessed per mg of protein; assay type: ADME, Microsome; how it was run: as §1
[5] = Chemical stability at pH 1; assay type: physicochemical; conditions: buffer
[6] = molecular target: T2, C-X-C chemokine receptor type 3 (Homo sapiens, UniProt P49682); experiment: Displacement of labeled IP10 from CXCR3
T2 sequence (P49682 whole entry): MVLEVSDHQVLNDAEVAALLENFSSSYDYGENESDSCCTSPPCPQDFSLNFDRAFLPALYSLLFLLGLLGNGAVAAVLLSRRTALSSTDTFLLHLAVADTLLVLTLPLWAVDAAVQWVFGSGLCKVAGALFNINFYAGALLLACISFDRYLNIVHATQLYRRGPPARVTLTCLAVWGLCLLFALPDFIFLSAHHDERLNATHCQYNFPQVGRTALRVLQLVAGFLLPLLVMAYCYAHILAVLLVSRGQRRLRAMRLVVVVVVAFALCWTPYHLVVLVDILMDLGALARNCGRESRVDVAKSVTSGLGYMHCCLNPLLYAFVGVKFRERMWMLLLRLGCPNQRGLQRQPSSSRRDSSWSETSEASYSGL

[7] = Apparent permeability across human Caco-2 cells; assay type: ADME, cell-based
[8] = molecular target: T3, C-X-C chemokine receptor type 3 (Homo sapiens) (UniProt P49682); experiment: Antagonist activity at human CXCR3 expressed in mouse L1.2 cells assessed as inhibition of ITAC-induced chemotaxis after 4 hrs; assay type: functional, cell-based
T3 sequence (whole entry): T2 sequence (P49682 whole entry)

[9] = Nephelometric kinetic solubility in PBS; assay type: physicochemical
[10] = Lipophilicity, log P of the compound; assay type: physicochemical; conditions: octanol/water
[11] = molecular target: T3, C-X-C chemokine receptor type 3 (Homo sapiens); experiment: Antagonist activity at CXCR3 assessed as inhibition of ITAC-induced GTPgammaS binding; assay type: functional
[12] = molecular target: T3, C-X-C chemokine receptor type 3 (Homo sapiens); experiment: Antagonist activity at CXCR3 assessed as inhibition of IP10-induced GTPgammaS binding; assay type: functional
[13] = molecular target: T2, C-X-C chemokine receptor type 3; experiment: Displacement of labeled ITAC from CXCR3
[14] = Volume of distribution at steady state in mouse at 0.2 mg/kg, iv; assay type: ADME, organism-based; design: dose 0.2 mg/kg, route intravenous; conditions: in vivo, read-out: Vdss
[15] = Bioavailability in mouse at 10 mg/kg, po; assay type: ADME, organism-based; conditions: in vivo
[16] = Clearance in mouse at 0.2 mg/kg, iv; assay type: ADME, organism-based; design: dose 0.2 mg/kg, route intravenous; conditions: in vivo
Mus musculus = experiment: Clearance in mouse assessed as liver blood flow at 0.2 mg/kg, iv; assay type: ADME, organism-based; design: dose 0.2 mg/kg, route intravenous; conditions: in vivo
[17] = Intrinsic clearance in mouse liver microsomes assessed per mg of protein; assay type: ADME, Microsome
[18] = Half life in mouse at 10 mg/kg, po; assay type: ADME, organism-based; design: dose 10 mg/kg, route oral; conditions: in vivo

solubility [1] | Activity [2] | microsomal CLint [3] | SMILES | other results
> 100 µM | inactive | – | O=S(=O)(c1ccc(Cl)cc1)N(Cc1ccc(-c2nnn[nH]2)cc1)Cc1ccccc1F | –
< 10 µM | inactive | 1260 µL/min/mg | O=C(NC1(c2ccccc2)CC1)c1ccc(CN(Cc2ccccn2)S(=O)(=O)c2ccc(Cl)cc2)cc1 | microsomal CLint [4]: 257 µL/min/mg
< 10 µM | inactive | – | O=C(NCC1CC1)c1ccc(CN(Cc2ccccc2F)S(=O)(=O)c2ccc(Cl)cc2)cc1 | –
– | inactive | – | O=C(O)c1ccc(CN(Cc2ccccn2)S(=O)(=O)c2ccc(Cl)cc2)cc1F | –
< 10 µM | inactive | – | O=C(NCC1CC1)c1ccc(CN(Cc2ccccc2)S(=O)(=O)c2ccc(OC(F)(F)F)cc2)cc1 | –
> 100 µM | inactive | – | COc1cccc(CN(Cc2ccc(-c3nnn[nH]3)cc2)S(=O)(=O)c2ccc(Cl)cc2)c1 | –
> 100 µM | inactive | – | O=S(=O)(c1ccc(Cl)cc1)N(CCc1cc2ccccc2cn1)Cc1ccc(-c2nnn[nH]2)cc1 | –
< 10 µM | inactive | – | O=C(NCc1cccs1)c1ccc(CN(Cc2ccccc2)S(=O)(=O)c2ccc(Cl)cc2)cc1 | –
< 10 µM | inactive | – | N#Cc1ccc(S(=O)(=O)N(Cc2ccc(C(=O)NCC3CC3)cc2)Cc2ccccn2)cc1 | –
> 100 µM | inactive | 71 µL/min/mg | O=S(=O)(c1ccc(Cl)cc1)N(Cc1ccc(-c2nnn[nH]2)c(F)c1)Cc1ccccc1F | microsomal CLint [4]: < 10 µL/min/mg
– | inactive | < 10 µL/min/mg | O=C(O)c1ccc(CN(Cc2ccccc2F)S(=O)(=O)c2ccc(Cl)cc2)cc1F | –
> 100 µM | inactive | 67 µL/min/mg | N#Cc1ccc(S(=O)(=O)N(Cc2ccc(-c3nnn[nH]3)cc2)Cc2ccccc2F)cc1 | –
– | – | 219 µL/min/mg | CC(=O)Nc1cccc(/C(C)=N\NC(=O)c2ccc(CN(Cc3ccccc3)S(=O)(=O)c3ccc(Cl)cc3)cc2)c1 | Stability [5]: Unstable; Ki [6]: 348 nM; Papp [7]: 0.1 ×10⁻⁶ cm/s; Activity [8]: 1810 nM; solubility kinetic [9]: 11.9 µM (≈ 7.01 µg/mL); microsomal CLint [4]: 92 µL/min/mg; logP [10]: 4.8; Activity [11]: 128 nM; Activity [12]: 99 nM; Ki [13]: 211 nM
> 100 µM | inactive | – | O=S(=O)(c1ccc(Cl)cc1)N(Cc1ccc(-c2nnn[nH]2)cc1)Cc1cccc(Cl)c1 | –
> 100 µM | inactive | – | O=S(=O)(c1ccc(Cl)cc1)N(Cc1ccc(Cl)cc1)Cc1ccc(-c2nnn[nH]2)cc1 | –
< 10 µM | inactive | 1190 µL/min/mg | O=C(NCc1cccc(Cl)c1)c1ccc(CN(Cc2ccccn2)S(=O)(=O)c2ccc(Cl)cc2)cc1 | microsomal CLint [4]: 583 µL/min/mg
> 100 µM | inactive | 25 µL/min/mg | O=S(=O)(c1ccc(Cl)cc1)N(Cc1ccc(-c2nnn[nH]2)cc1)Cc1ccccn1 | microsomal CLint [4]: < 10 µL/min/mg
> 100 µM | inactive | – | N#Cc1ccc(S(=O)(=O)N(Cc2ccc(-c3nnn[nH]3)c(F)c2)Cc2ccccc2F)cc1 | Vd [14]: 1 L/kg; bioavailability [15]: 83%; clearance [16]: 28.3 mL/min/kg; Fraction of Liver Blood Flow (Mus musculus): 30%; microsomal CLint [17]: 17 µL/min/mg; half-life [18]: 1 h
– | inactive | – | N#Cc1ccc(S(=O)(=O)N(Cc2ccc(C(=O)O)c(F)c2)Cc2ccccn2)cc1 | –
> 100 µM | inactive | – | CC(C)(C)c1nc(CCN(Cc2ccc(-c3nnn[nH]3)cc2)S(=O)(=O)c2ccc(Cl)cc2)no1 | –

solubility [1] | Activity [2] | microsomal CLint [3] | SMILES | other results
< 10 µM | inactive | – | COc1ccc(S(=O)(=O)N(Cc2ccc(C(=O)NCC3CC3)cc2)Cc2cccnc2)cc1 | –
< 10 µM | inactive | – | COc1ccc(S(=O)(=O)N(Cc2ccccc2)Cc2ccc(C(=O)NCC3CC3)cc2)cc1 | –
– | inactive | – | O=S(=O)(c1ccc(Cl)cc1)N(Cc1ccc(-c2nnc(O)o2)cc1)Cc1ccccn1 | –
– | inactive | 20 µL/min/mg | O=C(O)c1ccc(CN(Cc2ccccc2)S(=O)(=O)c2ccc(Cl)cc2)cc1 | microsomal CLint [4]: < 10 µL/min/mg
< 10 µM | inactive | – | O=C(NCc1cccc(Cl)c1)c1ccc(CN(Cc2ccccc2)S(=O)(=O)c2ccc(Cl)cc2)cc1 | –
> 100 µM | inactive | – | N#Cc1ccc(S(=O)(=O)N(Cc2ccc(-c3nnn[nH]3)cc2)Cc2ccccn2)cc1 | –
> 100 µM | inactive | – | COc1ccc(CN(Cc2ccc(-c3nnn[nH]3)cc2)S(=O)(=O)c2ccc(Cl)cc2)cc1 | –
– | inactive | – | COc1ccc(S(=O)(=O)N(Cc2ccccc2)Cc2ccc(C(=O)O)cc2)cc1 | –
> 100 µM | inactive | – | CCOc1ccc(S(=O)(=O)N(Cc2ccc(-c3nnn[nH]3)cc2)Cc2ccccn2)cc1 | –
< 10 µM | inactive | – | O=C(NCC1CC1)c1ccc(CN(Cc2cccc(Cl)c2)S(=O)(=O)c2ccc(Cl)cc2)cc1 | –
< 10 µM | inactive | 507 µL/min/mg | O=C(NC1(c2ccccc2)CC1)c1ccc(CN(Cc2ccccc2)S(=O)(=O)c2ccc(Cl)cc2)cc1 | microsomal CLint [4]: 211 µL/min/mg
< 10 µM | inactive | 1700 µL/min/mg | O=C(NC[C@@H]1CCCO1)c1ccc(CN(Cc2ccccc2)S(=O)(=O)c2ccc(Cl)cc2)cc1 | microsomal CLint [4]: 490 µL/min/mg
< 10 µM | inactive | 538 µL/min/mg | O=C(NCC1CC1)c1ccc(CN(Cc2ccccn2)S(=O)(=O)c2ccc(Cl)cc2)cc1 | microsomal CLint [4]: 265 µL/min/mg
> 100 µM | inactive | – | O=S(=O)(c1ccc(Cl)cc1)N(Cc1ccc(F)cc1)Cc1ccc(-c2nnn[nH]2)cc1 | –
< 10 µM | inactive | – | CCOc1ccc(S(=O)(=O)N(Cc2ccccc2)Cc2ccc(C(=O)NCC3CC3)cc2)cc1 | –
< 10 µM | inactive | – | O=C(NCC1CC1)c1ccc(CN(Cc2ccccc2)S(=O)(=O)c2ccc(Cl)cc2)cc1 | –
< 10 µM | inactive | – | COc1ccc(S(=O)(=O)N(Cc2ccccc2)Cc2ccc(C(=O)NCc3ccccc3)cc2)cc1 | –
> 100 µM | inactive | – | O=S(=O)(c1ccc(Cl)cc1)N(Cc1ccc(-c2nnn[nH]2)c(F)c1)Cc1ccccn1 | –
< 10 µM | inactive | – | O=C(NCCc1cccc([N+](=O)[O-])c1)c1ccc(CN(Cc2ccccc2)S(=O)(=O)c2ccc(Cl)cc2)cc1 | –
< 10 µM | inactive | 474 µL/min/mg | N#Cc1ccc(S(=O)(=O)N(Cc2ccc(C(=O)NC3(c4ccccc4)CC3)cc2)Cc2ccccn2)cc1 | microsomal CLint [4]: 435 µL/min/mg
